In the library only some 3.5% were active in any assay of this set; here they are far more common.
MrgX1 antag: antagonists of human MrgX1 receptor, primary screen, HEK293 cells, Fluo-4 calcium flux. Mas-related G-protein coupled receptor member X1 (Homo sapiens), Q96LB2. BAM8-22 antagonism; stronger effect = lower value. B-score at 10 µM. actives 1.3% (n = 310,000);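 active = calcium-response B-score plate-corrected more than 3 library SD below zero, starting fluorescence within 5 deviations, no agonist response on first addition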;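 also: peak minus trough fluorescence over baseline after final BAM8-22 challenge near maximal dose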
Target sequence (Q96LB2 whole entry, looked up): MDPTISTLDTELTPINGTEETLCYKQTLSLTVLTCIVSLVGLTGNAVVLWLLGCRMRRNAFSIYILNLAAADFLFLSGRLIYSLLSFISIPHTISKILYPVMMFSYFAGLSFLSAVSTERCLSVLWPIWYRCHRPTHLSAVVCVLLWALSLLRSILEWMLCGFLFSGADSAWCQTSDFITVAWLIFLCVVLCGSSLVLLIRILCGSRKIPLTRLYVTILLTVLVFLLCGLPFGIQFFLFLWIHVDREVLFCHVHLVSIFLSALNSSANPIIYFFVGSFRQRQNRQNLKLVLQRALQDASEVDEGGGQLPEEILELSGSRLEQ
MrgX1 ag: agonists of human MrgX1 receptor, primary screen, HEK293 cells, Fluo-4 calcium flux; Fluo-4 calcium fluorescence, agonist mode; stronger effect = higher value; B-score at 10 µM; actives 0.44% (n = 310,000);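 active = calcium response B-score plate-corrected fluorescence ratio at least 3 library SD, with starting fluorescence B-score inside 5 SD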
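System – MrgX1-expressing HEK293 cells · Incubation – cells plated overnight, dye loaded 0.5 h 37 °C, 0.5 h room temperature · Technique – kinetic Fluo-4 NW fluorescence of intracellular calcium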
MrgX1 PAM: positive allosteric modulators of MrgX1, primary screen, HEK293 cells, Fluo-4 calcium flux; AID 588675, 2011; actives 0.63% (n = 310,000); B-score at 10 µM; FDSS; stronger effect = higher value;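 active = plate-corrected calcium response at least 3 library SD above typical, normal starting fluorescence, not activating the receptor alone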;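 also: compound read alongside a low EC10 to EC30 dose of BAM8-22 agonist; peak minus trough fluorescence over baseline measured at the second addition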
RGS4 block: RGS4 inhibitors, primary screen, cell-based, HEK293 M3R inducible RGS4, calcium flux. Fluo-4 calcium flux; stronger effect = higher value; triggered by carbachol at its EC20. B-score at 10 µM. actives 0.45% (n = 310,000);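 active = B-score, a plate-corrected calcium signal, over three deviations above library mean, with baseline fluorescence within five deviations of library mean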;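 also: RGS4 expression induced by doxycycline in cells with stable M3 receptor; B-score is computed from the integrated fluorescence ratio over baseline after carbachol; higher B-score means a larger calcium signal and so more RGS4 inhibition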
Target sequence (P49798 whole entry, looked up): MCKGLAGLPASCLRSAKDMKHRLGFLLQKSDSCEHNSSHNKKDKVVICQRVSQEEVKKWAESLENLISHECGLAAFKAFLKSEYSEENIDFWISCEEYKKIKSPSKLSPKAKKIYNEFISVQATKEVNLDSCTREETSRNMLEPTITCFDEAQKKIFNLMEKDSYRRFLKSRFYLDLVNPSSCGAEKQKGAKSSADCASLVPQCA
RGS4 act: RGS4 potentiators or activators, primary screen, cell-based, HEK293 M3R inducible RGS4, calcium flux; carbachol calcium flux Fluo4; stronger effect = lower value; B-score at 10 µM; actives 0.92% (n = 310,000);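 active = B-score of the integrated calcium signal more than 4 SD below the library mean, with starting fluorescence not abnormally high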;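 also: negative B-score means reduced calcium response which marks RGS4 activation or potentiation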
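Detection: kinetic calcium fluorescence imaging with Fluo4-AM dye, 2 µM / Material: HEK293 cells with stable M3R and inducible RGS4 / Schedule: recording 10 s baseline at 1 Hz, 100 s post-agonist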
MrgX1 ant reconf: MrgX1 receptor antagonists, duplicate retest, confirmation, HEK293 cells, Fluo-4 calcium flux; shares compounds with MrgX1 antag; actives 19% (n = 2,300); BAM8-22 calcium flux; stronger effect = lower value; remaining BAM8-22 calcium response % of control (stronger effect = lower value), % at 10 µM;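 active = remaining agonist calcium response no higher than 100% minus 3 SD of agonist-only control wells, with starting fluorescence near control levels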;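 also: agonist BAM8-22 given at a near maximal EC90 to ECmax level; peak minus minimum fluorescence divided by baseline after agonist addition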
HEK293 Ca flux: nonspecific calcium signal in parental HEK293, confirmation, counter-screen for MrgX1 antagonist project, parental HEK293 cells, Fluo-4 calcium flux. AID 624111, 2012. shares compounds with MrgX1 antag. fluorescence ratio F(max-min)/F0 at 10 µM. actives 2% (n = 4,000). Fluo-4 calcium fluorescence, FDSS;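 active = duplicate-averaged calcium fluorescence ratio at least three times the standard deviation of buffer wells, a nonspecific response in parental cells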
HEK293 Ca counter: calcium response in parental HEK293 cells, primary screen, counter-screen for MrgX1 allosteric activator project, cell-based, Fluo-4 calcium flux, duplicate; fluorescence ratio F(max-min)/F0 at 10 µM; AID 624114, 2012; Fluo-4 fluorescence ratio; stronger effect = higher value; shares compounds with MrgX1 antag; actives 0.4% (n = 4,000);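 active = calcium fluorescence ratio, averaged over duplicates, at least 3 SD of the buffer-well ratio, meaning a nonspecific response in receptor-free cells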;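 also: untransfected parental HEK293 lacking MrgX1 used as counterscreen for MrgX1 allosteric activators; fluorescence change taken during the second addition on a kinetic imager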
HEK293 Ca cntr2: calcium response in parental HEK293 cells, primary screen, counter-screen for MrgX1 agonist project, cell-based, Fluo-4 calcium flux, duplicate, agonist mode; shares compounds with MrgX1 antag; Fluo-4 calcium fluorescence (FDSS); stronger effect = higher value; fluorescence ratio F(max-min)/F0 at 10 µM; actives 8.7% (n = 4,000);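 active = calcium fluorescence ratio at least three times the spread of buffer wells, meaning a non-specific response in parental cells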
* hit, by the source's call; i = inactive; . = no result shown.

SMILES	MrgX1 antag	MrgX1 ag	MrgX1 PAM	RGS4 block	RGS4 act	MrgX1 ant reconf	HEK293 Ca flux	HEK293 Ca counter	HEK293 Ca cntr2
COc1ccc(CNC(=O)C2CCN(C(=O)[C@@H]3Cc4ccccc4CN3)CC2)cc1	i	i	i	i	i	.	.	.	.
CC(C)CN(C(=O)c1ccco1)C1CCS(=O)(=O)C1 (stereo unspecified)	-4.85*	i	i	i	i	i	i	i	i
O=C(COc1ccc(S(=O)(=O)N2CCCC2)cc1Cl)NCc1ccccn1	-6.17*	i	i	i	i	i	i	i	i
CCSc1nnc(NC(=O)C(CC)Oc2ccccc2)s1 (stereo unspecified)	-6.62*	i	i	i	i	i	i	i	i
COc1ccc(/C=N/Nc2ccccc2)cc1Cn1nc(C)c([N+](=O)[O-])c1C	i	i	i	i	i	.	.	.	.
Brc1ccc(OCCCCN2CCCCC2)cc1	i	i	i	i	i	.	.	.	.
Cc1nn(Cc2noc(C(=O)NCc3ccc4c(c3)OCO4)n2)c(C)c1Br	i	i	i	i	i	.	.	.	.
CCCCS(=O)(=O)N1CCN(S(=O)(=O)c2cccs2)CC1	i	i	i	i	i	.	.	.	.
Cc1ccc(S(=O)(=O)NCCC(=O)N2CCCCCCC2)cc1C	-4.75*	i	i	i	i	i	i	i	i
CCC(C)C(=O)Nc1nc(C)c(-c2csc(Nc3cc(OC)ccc3OC)n2)s1 (stereo unspecified)	-5.95*	i	i	i	i	i	i	i	i
CC(C)C[C@H](NC(=O)N1CCCCCC1)C(=O)O	i	i	i	i	i	.	.	.	.
O=C(Nc1ccc(Cl)cn1)c1ccc([N+](=O)[O-])o1	.	.	.	i	i	.	.	.	.
Cc1ccccc1Oc1ccc(NC(=O)C2CC=CCC2C(=O)O)cc1 (stereo unspecified)	i	i	i	i	i	.	.	.	.
COc1ccccc1NC(=O)N1CCCC1C(=O)NCc1ccccc1 (stereo unspecified)	-5.69*	i	i	i	i	i	i	i	i
COc1cc(C(O)P(=O)(OCC(C)C)c2ccc(N(C)C)cc2)cc(OC)c1OC (stereo unspecified)	i	i	i	i	i	.	.	.	.
O=C(CSC1=NS(=O)(=O)c2cc(Cl)ccc2N1)Nc1ccccc1C(F)(F)F	-10.5*	i	i	i	i	i	i	i	i
CCOc1cc(/C=C2/SC(=S)N(Cc3ccccc3)C2=O)ccc1O	i	i	i	i	i	.	.	.	.
CC1CN(c2ccccc2)c2nc3c(c(=O)[nH]c(=O)n3C)n2C1 (stereo unspecified)	-6.67*	i	i	i	i	i	i	i	i
N#Cc1c(N)nc2c(c1-c1ccccc1)CCCC2	i	i	i	i	i	.	.	.	.
CC(C)(C)c1ccc(Oc2ccc(NC(=O)C3CC=CCC3C(=O)O)cc2)cc1 (stereo unspecified)	-9.01*	i	i	i	i	i	i	i	i
Cc1ccc(S(=O)(=O)N2CCC(NC(=O)c3cccnc3)CC2)cc1Cl	i	i	i	i	i	.	.	.	.
CCc1ccc(C2CC(c3ccccc3Cl)Nc3nc(N)nn32)cc1 (stereo unspecified)	-5.07*	i	i	i	i	i	i	i	i
O=C(O)c1c[nH]c2c(C(F)(F)F)cccc2c1=O	-7.39*	i	i	i	i	i	i	i	i
O=C(Nc1ccc(Cl)cn1)c1ccc2[nH]c(=O)c(=O)[nH]c2c1	i	i	i	i	i	.	.	.	.
CC(=O)Nc1ccc(NC(=O)COC(=O)Cc2c[nH]c3ccccc23)cc1	-5.96*	i	i	i	i	i	i	i	i
SMILES	MrgX1 antag	MrgX1 ag	MrgX1 PAM	RGS4 block	RGS4 act	MrgX1 ant reconf	HEK293 Ca flux	HEK293 Ca counter	HEK293 Ca cntr2
Cc1nnc(SCC(=O)NC(=O)NC(C)(C)C)s1	-5.64*	i	i	i	i	i	i	i	i
C[C@@H](C(=O)NCCc1ccccc1)N1C(=O)N2CCc3c([nH]c4ccccc34)[C@@]2(C)C1=O	i	i	i	i	i	.	.	.	.
CC(=O)Nc1ccc(S(=O)(=O)NCCC(=O)OCC(=O)NNC(=O)c2ccccc2)cc1	i	i	i	i	i	.	.	.	.
COc1ccc(CCNc2ncnc3c2oc2ccccc23)cc1OC	-4.63*	i	i	i	i	42.9%*	i	i	i
CC(NC(=O)CCSc1nc(-c2ccc3c(c2)OCO3)cc(C(F)(F)F)n1)c1ccccc1 (stereo unspecified)	i	i	i	i	i	.	.	.	.
CCn1c(=O)n(CC)c2cc(S(=O)(=O)N3CCC(c4ccccc4)CC3)ccc21	-7.08*	i	i	i	i	i	i	i	i
CCOc1ccc(N2CC(C(=O)N3CCN(c4ccccn4)CC3)CC2=O)cc1 (stereo unspecified)	-6.67*	i	i	i	i	i	i	i	i
CC1CCCC(NC(=O)c2cccc(S(=O)(=O)N3CCN(c4ccccc4)CC3)c2)C1C (stereo unspecified)	-9.24*	i	i	i	i	i	i	i	i
COc1ccc(OC)c(CNS(=O)(=O)c2cn(C)cn2)c1	-4.54*	i	i	i	i	i	i	i	i

Screens from PubChem BioAssay.
